ChEMBL document CHEMBL1821678, “Synthesis and bio-activity evaluation of tetraphenyl(phenylamino) methylene bisphosphonates as antioxidant agents and as potent inhibitors of osteoclasts in vitro” (Eur J Med Chem, 2011)
≈ marks a conversion by molar mass, not a printed value.

Key:
Osteoclast [1] = experiment: In-vitro antibone resorptive activity Sprague-Dawley rat pup long bone osteoclasts assessed as compound concentration causing inhibition of bone resorption after 24 hrs by MTT assay; type: functional
Method in brief: (§1)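 Osteoclasts scraped from long bones of 1–2-day-old Sprague–Dawley rat pups into Hepes-buffered DMEM with 7–10% heat-inactivated FCS; attached 30 min to bovine cortical bone slices, unattached cells rinsed off. Treated at 10, 50, 100 and 250 μM, 37 °C, 5% CO2; harvested at 24, 48, 72 h; MTT viability read at 492 nm, triplicates; inhibitory ratio reported. Alendronate reference.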

Liver = experiment: Antioxidant activity in rat liver cells assessed as inhibition of Fe(2+)-asocrbate complex system-induced lipid peroxidation by TBARS assay; type: functional, cell-based
Method in brief: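 Lipid peroxidation in rat liver cells induced by Fe2+–ascorbate complex; measured as thiobarbituric acid reacting substances (TBARS). Vitamin C standard; IC50 derived.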

Osteoclast [2] = experiment: In-vitro antibone resorptive activity Sprague-Dawley rat pup long bone osteoclasts assessed as compound concentration causing inhibition of bone resorption after 72 hrs by MTT assay; type: functional; method in brief: as §1
[3] = test system: Radical scavenging activity; experiment: Antioxidant activity assessed as DPPH free radical scavenging activity after 30 mins; type: functional
Method in brief: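 DPPH (85 μM) added to medium containing a range of test concentrations; incubated 30 min at room temperature; decrease in absorbance read at 518 nm. Ascorbic acid served as reference for maximal decrease. Activity expressed as % inhibition of DPPH absorbance relative to standard; IC50 derived.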

[4] = Antioxidant activity assessed as potassium ferricyanide ion reducing power after 20 mins by spectrophotometry; type: functional
Method in brief: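 Compounds (50–100 μM) mixed with phosphate buffer (0.2 M, pH 6.6) and 1% potassium ferricyanide, 50 °C for 20 min; 10% TCA added, centrifuged; upper layer diluted with water plus 0.1% ferric chloride; absorbance at 700 nm, higher absorbance = greater reducing power. Vitamin C standard.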

Osteoclast [5] = experiment: In-vitro antibone resorptive activity Sprague-Dawley rat pup long bone osteoclasts assessed as compound concentration causing inhibition of bone resorption after 48 hrs by MTT assay; type: functional; method in brief: as §1

Row | Compound | Concentration causing inhibition of bone resorption (Osteoclast [1]) [µM] | IC50 (Liver) [µg/mL] | inhibitory concentration (Osteoclast [2]) [µM] | IC50 [3] [µg/mL] | IC50 [4] [µg/mL] | Concentration causing inhibition of bone resorption (Osteoclast [5]) [µM] | INH (Osteoclast [1]) [µM] | INH (Osteoclast [5]) [µM]
1 | O=P(Oc1ccccc1)(Oc1ccccc1)C(Nc1ccc(Cl)cc1)P(=O)(Oc1ccccc1)Oc1ccccc1 | 191.4 | 87.5 (≈ 144 µM) | 71.8 | 41.5 (≈ 68.5 µM) | 2.71 (≈ 4.47 µM) | 140.3 | – | –
2 | O=[N+]([O-])c1ncc(NC(P(=O)(Oc2ccccc2)Oc2ccccc2)P(=O)(Oc2ccccc2)Oc2ccccc2)s1 | 106.6 | 97.9 (≈ 157 µM) | 51.6 | 48.6 (≈ 77.9 µM) | 3.54 (≈ 5.68 µM) | 87.7 | – | –
3 | COc1ccc(NC(P(=O)(Oc2ccccc2)Oc2ccccc2)P(=O)(Oc2ccccc2)Oc2ccccc2)cc1 | 138.7 | 89.8 (≈ 149 µM) | 67.7 | 40.7 (≈ 67.7 µM) | 2.73 (≈ 4.54 µM) | 102.6 | – | –
4 | O=[N+]([O-])c1cc(NC(P(=O)(Oc2ccccc2)Oc2ccccc2)P(=O)(Oc2ccccc2)Oc2ccccc2)ccc1F | 31.2 | 78.5 (≈ 124 µM) | 8.1 | 30.1 (≈ 47.4 µM) | 2.27 (≈ 3.58 µM) | 19.1 | – | –
5 | O=P(Oc1ccccc1)(Oc1ccccc1)C(Nc1cccc2ncsc12)P(=O)(Oc1ccccc1)Oc1ccccc1 | 125.9 | 84.9 (≈ 135 µM) | 54.5 | 47.9 (≈ 76.2 µM) | 2.44 (≈ 3.88 µM) | 95.9 | – | –
6 | O=P(Oc1ccccc1)(Oc1ccccc1)C(Nc1ccc(F)cc1)P(=O)(Oc1ccccc1)Oc1ccccc1 | 126.1 | 86.2 (≈ 146 µM) | 56.4 | 48.2 (≈ 81.8 µM) | 2.86 (≈ 4.85 µM) | 89.1 | – | –
7 | O=P(Oc1ccccc1)(Oc1ccccc1)C(Nc1ccc(F)c(Cl)c1)P(=O)(Oc1ccccc1)Oc1ccccc1 | 32.7 | 80.6 (≈ 129 µM) | 10.4 | 32.9 (≈ 52.7 µM) | 2.14 (≈ 3.43 µM) | 21.6 | – | –
8 | O=[N+]([O-])c1cccc(NC(P(=O)(Oc2ccccc2)Oc2ccccc2)P(=O)(Oc2ccccc2)Oc2ccccc2)c1 | 49.6 | 85.7 (≈ 139 µM) | 14.6 | 39.6 (≈ 64.2 µM) | 2.09 (≈ 3.39 µM) | 28.8 | – | –
9 | Cc1ncc(NC(P(=O)(Oc2ccccc2)Oc2ccccc2)P(=O)(Oc2ccccc2)Oc2ccccc2)s1 | 88.4 | 75.2 (≈ 127 µM) | 48.8 | 58.4 (≈ 98.6 µM) | 3.01 (≈ 5.08 µM) | 64.2 | – | –
10 | NCCCC(O)(P(=O)(O)O)P(=O)(O)O [ALENDRONIC ACID] | – | – | 20.4 | – | – | – | 52.7 | 29.6
11 | O=P(Oc1ccccc1)(Oc1ccccc1)C(Nc1ccccc1)P(=O)(Oc1ccccc1)Oc1ccccc1 [TETRAPHENYL(PHENYLAMINO)METHYLENE DIPHOSPHONATE] | 201.6 | 96 (≈ 168 µM) | 104.4 | 80.6 (≈ 141 µM) | 3.12 (≈ 5.46 µM) | 168.2 | – | –
12 | O=C1O[C@H]([C@@H](O)CO)C(O)=C1O [ASCORBIC ACID] | – | 75.2 (≈ 427 µM) | – | 32.2 (≈ 183 µM) | 2.51 (≈ 14.3 µM) | – | – | –
